HCT116 PTEN-null = suppresses growth of cells with PTEN deletion; HCT116 PTEN-null viability, CellTiter-Glo, 60 h; hits give low values; viability, % at 10 µM; actives 1.2% (n = 140,000);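 active = viability at or below a set limit, 4 SD under the median of all tested compounds, cut at about 3.7% in these data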;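 also: PTEN knockout HCT116 line with beta catenin targeted HCT116 as companion control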
H69AR inhibit = growth inhibitors of human H69AR lung tumor cells. H69AR lung tumor viability, ATP luminescence, 72 h; hits give low values. viability, % at 10 µM. actives 6% (n = 85,000);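 active = viability at or below 40%; inactive = viability above 40%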;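 also: multidrug resistant small cell line overexpressing MRP-1 efflux transporter; 100% = mean luminescence of untreated control wells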
Lung fibro prol = blocks proliferation of human lung fibroblasts; viability, % at 10 µM; LL 47 human lung fibroblast viability, ATP luminescence; hits give low values; actives 1.1% (n = 85,000);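 active = viability at or below 50% in the single dose screen; inactive = viability above 50%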;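 also: compound exposure lasted 72 h before the ATP readout; 100% = median luminescence of untreated cell-only wells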
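material = human LL 47 lung fibroblast cells | dosing = compounds added from tenfold dosing solution, 0.1% DMSO final | timing = overnight cell rest, 72 h compound treatment at 37 °C | measured by = CellTiter-Glo luminescence measuring cellular ATP | evaluation = % viability versus median cells-only luminescence | control set = cell-only wells, no compound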
HUVEC prolif 384 = human endothelial cell proliferation inhibition | viability, % at 10 µM (by protocol) | actives 1.1% (n = 86,000) | HUVEC proliferation, CellTiter-Glo luminescence, 72 h; hits give low values;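 active = viability at or below 30%; inactive = viability above 30%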;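 also: 100% = median luminescence of DMSO-only cell control wells on each plate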
bCat KO growth = beta-catenin-lacking colon tumor cell growth suppression; actives 1.5% (n = 140,000); viability, % at 10 µM; HCT116 beta-catenin knockout viability, CellTiter-Glo, 60 h; hits give low values;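 active = viability at or under a set limit, the compound median less 4 SD, cut at about 6% in these data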;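 also: 0% = Hyamine 1622 control at 20 µM and 100% = untreated cell control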
* hit, by the source's call; x = no result given. Many of the other results were omitted from the sample, so hits are more common in it than they were.

SMILES | HCT116 PTEN-null | H69AR inhibit | Lung fibro prol | HUVEC prolif 384 | bCat KO growth
Cc1cc(Nc2ccccc2)nn1C(=O)c1ccccc1 | 1.2* | 91 | 92 | 109 | 1.5*
Cn1c(CNC(=O)c2cccs2)nnc1SCC(=O)Nc1ccccc1 | 111 | x | x | x | 95
CN(NC1CC(=O)N(c2ccccc2)C1=O)c1ccccc1 (centres undefined) | 104 | x | x | x | 95
Clc1ccc2nc(N3CCNCC3)nc(-c3ccccc3)c2c1 | 1.3* | 0.8* | 2.4* | 4.3* | 1.2*
Cc1c(Cl)c(C(=O)N2CCCC2)nn1C | 102 | x | x | x | 102
O=C(NCCCn1ccnc1)C(=O)NCC1OCCCN1S(=O)(=O)c1ccccc1 (centres undefined) | 95 | x | x | x | 94
Oc1c(CN2CCCCC2)cc(Br)c2cccnc12 | 1.4* | x | x | x | 1.7*
O=C1CSC(=S)N1CC1CCCO1 (centres undefined) | 61 | 20* | 93 | 95 | 68
CN1CCN(c2ccc(Cl)cc2NC(=O)c2cccc(S(=O)(=O)N(C)C)c2)CC1 | 75 | 26* | 84 | 57 | 69
O=C(Nc1ccc(N2CCCC2)cc1)C(Cl)c1ccccc1 (centres undefined) | 92 | 22* | 92 | 97 | 72
COC(=O)c1c(C)n(-c2ccc(OC)cc2)c2ccc(O)cc12 | 43 | 18* | 79 | 18* | 91
Cc1ccc(S(=O)(=O)N(CCC(=O)O)c2ccccc2)cc1 | 93 | x | x | x | 90
Cc1cccc(-c2nc(CSCC(=O)N3CCN(Cc4ccc5c(c4)OCO5)CC3)c(C)o2)c1 | 18 | 33* | 95 | 88 | 12
COc1ccc(Cn2c(SCc3cc(C)ccc3C)nc3cc(OC)c(OC)cc3c2=N)cc1 | 1.4* | x | x | x | 1.9*
Cc1conc1NC(c1cccs1)c1ccc2cccnc2c1O (centres undefined) | 2.6* | 19* | 3.1* | 24* | 3.5*
CC1(C)Cc2nc3sc4c(=O)n(CC(=O)NCc5ccco5)cnc4c3cc2CO1 | 40 | 22* | 83 | 68 | 43
Cn1c(=O)[nH]c(=O)c2c1nc(CN1CCN(c3cccc(Cl)c3)CC1)n2CCc1ccccc1 | 74 | 2.8* | 85 | 73 | 79
O=C(N/N=C/C(Br)=C/c1ccccc1)c1n[nH]c2c1CCC2 | 1.7* | 1.8* | 59 | 30 | 2.7*
O=C(Nc1ccccc1)C(=O)Nc1ccccn1 | 80 | x | x | x | 85
Cc1nc2c(ccc3nc(NC(=O)c4ccc5c(c4)OCCO5)sc32)s1 | 37 | 8.2* | 92 | 7.8* | 41
Cc1ccc(NC(=O)Cn2nnc(C(=O)NCc3ccccc3)c2N)cc1C | 100 | x | x | x | 100
Oc1ccc(-c2[nH]ncc2-c2ccc(Cl)cc2)c(O)c1 | 67 | 99 | 88 | 56 | 76
Cn1c(=O)c(C(=O)CCl)c(N)n(CC2CC2)c1=O | 89 | x | x | x | 80
CC(=O)Nc1ccc(C(=O)OCC(=O)N(Cc2ccccc2)C(C)(C)C)cc1 | 115 | x | x | x | 97
c1ccc2c(c1)CCN(c1ncnc3c1[nH]c1ccccc13)C2 | 15 | x | x | x | 8
SMILES | HCT116 PTEN-null | H69AR inhibit | Lung fibro prol | HUVEC prolif 384 | bCat KO growth
COc1ccccc1NC(=O)c1nc[nH]c1C(=O)Nc1ccccc1OC | 82 | 39* | 91 | 95 | 83
Cc1cc(C(=O)Oc2cccnc2)ccc1[N+](=O)[O-] | 103 | x | x | x | 101
CC(NC(=O)COC(=O)CCc1ccccc1)c1ccccc1 (centres undefined) | 103 | x | x | x | 101
COC(=O)c1cc(=O)n(CCc2ccc(OC)c(OC)c2)c(=Nc2ccc(F)c(Cl)c2)s1 | 3.7* | 1.1* | 10* | 7.5* | 2.4*
O=C(Oc1c(Cl)cc(Cl)c2cccnc12)c1ccco1 | 13 | 1.8* | 43* | 30 | 3.5*
O=C(Cn1c2ccccc2c(=O)c2ccccc21)N/N=C/c1ccc(N2CCCC2)c([N+](=O)[O-])c1 | 7 | x | x | x | 2.7*
Cc1cc(=O)[nH]c(N/N=C/c2ccccn2)n1 | 13 | x | x | x | 11
CCOc1cc(/C=N/N=C(N)N)ccc1OCc1ccc(Cl)cc1 | 1.2* | x | x | x | 1.3*
COc1ccc(C(=O)Oc2ccc(F)cc2C(=O)/C=C/c2ccc(OC)c(OC)c2)cc1 | 101 | x | x | x | 98
Cc1ccc(C2C=C(c3ccccc3OC(F)F)Nc3ncnn32)cc1 (centres undefined) | 82 | 76 | x | 93 | 83
Cc1cc(C)n(-c2nc(NCCCO)c3c4c(sc3n2)CCCC4)n1 | 13 | 4.9* | 79 | 17* | 12
CC(=O)N1CC(=O)N=C1SCC(=O)Nc1nc(-c2ccccc2)c(-c2ccccc2)s1 | 62 | x | x | x | 76
O=C(NC1(C(F)(F)F)Oc2ccccc2O1)N1CCCC1 | 75 | 28* | 81 | 65 | 70
O=C(Nc1ccc(Cl)cc1)NC1CCCCC1 | 95 | 71 | 104 | 98 | 108
CCC(C)n1c(C)nc2c(c1=O)c1nc3ccccc3nc1n2CCC1=CCCCC1 (centres undefined) | 43 | 3.6* | 98 | 99 | 37
CCOC(=O)N1CCN(C(=O)CSCC(=O)N=c2sc3ccccc3n2C)CC1 | 100 | 88 | 99 | 100 | 100
O=C(Nc1ccccc1C(F)(F)F)c1cc2ncc(CCCl)cn2n1 | 95 | x | x | x | 90
Clc1ccc(CNc2nc(CN3CCOCC3)nc3scc(-c4ccccc4)c23)cc1 | 72 | x | x | x | 69
Cc1ccn2cc(-c3ccc(NC(=O)c4ccco4)cc3)nc2c1 | 76 | x | x | x | 71
CCCCOc1cccc(OCC(=O)Nc2nc3ccccc3[nH]2)c1 | 94 | x | x | x | 83
COc1ccccc1-c1cc(C(=O)N2CCN(c3ccccc3OC)CC2)no1 | 55 | 28* | 97 | 77 | 77
Cc1cc(Br)ccc1OCC(=O)NNC(=O)c1cnccn1 | 32 | x | x | x | 32
Cc1ccccc1N1C(=O)c2ccccc2N2C(=O)c3ccccc3C12 (centres undefined) | 75 | 58 | 80 | 85 | 76
COc1cccc(C2=NOC(C(=O)NC(C)C)C2)c1 (centres undefined) | 107 | 99 | 99 | 95 | 96
CNC(=O)c1ccc(-c2sc3nc(N4CCOCC4)c4c(c3c2N)CCCC4)o1 | 7 | 21* | 96 | 30 | 14
SMILES | HCT116 PTEN-null | H69AR inhibit | Lung fibro prol | HUVEC prolif 384 | bCat KO growth
CCCc1nn(C)c(C(=O)Nc2ccc3ccccc3c2)c1Cl | 83 | x | x | x | 86
CC(=O)Oc1cccc(/C=c2\sc3nc(-c4ccco4)nn3c2=O)c1 | 93 | 11* | 93 | 73 | 79
CC1=C(C(=O)OCc2ccc3c(c2)OCO3)C(c2ccc(F)cc2)NC(=O)N1 (centres undefined) | 32 | x | x | x | 33
COc1cccc(C(=O)Nc2cccc(NC(C)=O)c2)c1 | 75 | 33* | x | 94 | 78
O=C(CCN1CCc2ccccc2C1)c1ccc2c(c1)OCCO2 | 80 | 0.7* | 80 | 87 | 64
CN(C)c1ccc(-c2nnn(CC(=O)Nc3ccccc3N3CCOCC3)n2)cc1 | 71 | 65 | 95 | 94 | 79

From PubChem
